# High-throughput results (PubChem BioAssay)
# T cruzi inh – T. cruzi replication inhibition; 300,000 compounds, 1.4% hits; AID 1885; T. cruzi beta-gal in NIH3T3, luminescence, 90 h; inhibition, % (concentration not given with the values);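 active = mean inhibition across valid replicates above about 55%, limit read from the data; inconclusive = mean below that limit but half or more replicates reach it; inactive = mean below it, under half of replicates reach it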;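 also: signal also drops with host cell toxicity which is not excluded here; 0% = plate median of DMSO wells and 100% = zero luminescence signal; higher percent means less beta-gal luminescence so fewer parasites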
#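 System – NIH/3T3 host cells with β-galactosidase reporter T. cruzi · Doses – single 50 nL compound addition per well in DMSO · Reagent – 5000 T. cruzi trypomastigotes/well · Medium – Low-serum DMEM with 2% FBS · Timing – ≥90 h infection period, 3 h prior cell attachment · Evaluation – parasite load inhibition, % · Technique – GalScreen luminescence, 60 min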
# CHT PAM – human CHT allosteric activation; 310,000 compounds, 0.49% hits; Q9GZV3; CHT-expressing cells, membrane potential dye, choline EC20; active compounds read high; LV-AA mutant CHT in HEK293 cells; B-score at 10 µM;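 active = initial fluorescence not abnormally high and integrated response B-score, plate-corrected, over 3 SD above library mean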
# Target sequence (Q9GZV3 whole entry, looked up): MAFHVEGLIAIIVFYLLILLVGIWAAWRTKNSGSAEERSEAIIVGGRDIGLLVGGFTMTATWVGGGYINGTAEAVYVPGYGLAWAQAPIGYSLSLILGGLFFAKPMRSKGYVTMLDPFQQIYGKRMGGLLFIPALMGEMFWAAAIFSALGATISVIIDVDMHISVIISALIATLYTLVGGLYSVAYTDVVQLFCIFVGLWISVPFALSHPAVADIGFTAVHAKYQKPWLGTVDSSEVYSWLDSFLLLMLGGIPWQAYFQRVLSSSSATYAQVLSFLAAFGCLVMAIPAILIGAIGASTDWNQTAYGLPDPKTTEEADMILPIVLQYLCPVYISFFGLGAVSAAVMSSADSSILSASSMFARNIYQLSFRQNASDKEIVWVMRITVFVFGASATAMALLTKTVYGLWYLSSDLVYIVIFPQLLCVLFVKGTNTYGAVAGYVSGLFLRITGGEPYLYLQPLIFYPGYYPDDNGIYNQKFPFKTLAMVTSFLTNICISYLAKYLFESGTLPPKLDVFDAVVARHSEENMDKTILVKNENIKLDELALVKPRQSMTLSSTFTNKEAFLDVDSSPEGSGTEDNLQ
# CHT inh – inhibits the human high affinity choline transporter. Q9GZV3. CHT-expressing cells, membrane potential dye, choline response; active compounds read low. B-score at 10 µM. 310,000 compounds, 0.86% hits;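 active = B-score over 3 SD under the library average, and starting fluorescence ratio not unusually high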;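 also: choline stimulus applied at its EC90 after an EC20 pre-addition; B-score computed on integrated fluorescence ratio after choline addition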
# PolyA inhibitor – blocks polyadenylation in yeast reporter cells; activity score, % at 12 µM; S. cerevisiae SKY197-pL101 polyadenylation reporter, beta-gal luminescence; efflux-impaired pdr1/pdr3 knockout yeast; score 100 = 6 SD above DMSO; 300,000 compounds, 0.02% hits;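 active = lowest replicate activity score at least 50, where 100 means six control SD above control mean; inconclusive = lowest score under 50 but half or more replicates reach 50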;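 also: yeast exposed to compound for 9 h at 30 °C; higher score means more reporter readthrough which indicates perturbed polyadenylation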
# * marks the source's active call; other numbers are inactive results; i = inactive; u = inconclusive; x = not tested or not shown; ! = not active in a repeat. Most compounds without a hit are left out; they make up all but 2.6% or so of the library.
SMILES,T cruzi inh,CHT PAM,CHT inh,PolyA inhibitor
CN1C(=O)C(C)(C)c2cc(S(=O)(=O)N3CCCC(C(=O)NCc4ccccc4Cl)C3)ccc21 (stereo not given),-7,i,i,1
O=C(Nc1nnc(S(=O)(=O)N2CCCC2)s1)c1cccc([N+](=O)[O-])c1,-11,i,i,12
COc1ccccc1NC1=C(N2CCCCC2)C(=O)c2ccccc2C1=O,62*,i,i,1
C[C@H]1CC[C@H]2C(=O)N3[C@H](c4ccccc4Br)[C@@H](C)CC[C@H]3C(=O)N2[C@@H]1c1ccccc1Br,45,8.1*,i,-6
O=S1(=O)Nc2c(ccc3cccnc23)-c2ccccc21,72*,i,i,-87
COc1cccc2sc(=NC(=O)CCS(=O)(=O)c3ccc(C)cc3)n(C)c12,22,i,i,-15
Cc1ccc(N(C(=O)c2snc(C(N)=O)c2N)C(C(=O)NCCC(C)C)c2ccco2)cc1 (stereo not given),56*,i,i,3
CCn1nc(C)c(CN2CCC(n3nccc3NC(=O)Cc3ccccc3)CC2)c1C,-3,i,i,10
C/C(=N\Nc1nc2ccccc2[nH]1)c1ccc2c(c1)OCO2,78*,i,i,-17
N#CC1=C(N)Oc2c(ccc3ccccc23)C1c1ccsc1 (stereo not given),75*,i,i,1
O=C(Nc1cccc(Cl)c1)Nc1cc(S(=O)(=O)N2CCCCC2)ccc1Cl,55*,i,i,-12
O=C(NCCOc1ccccc1)c1ccccc1[N+](=O)[O-],-11,i,i,6
Cc1ccc(-c2nnn(CC(=O)NC3CCN(Cc4ccccc4)CC3)n2)cc1,66*,i,i,4
COc1ccc(S(=O)(=O)N2CCOCC2)cc1NC(=O)CN1CCN(C)CC1,-3,i,i,15
CC(C)CNC(=S)N(CCO)Cc1cc2cc3c(cc2[nH]c1=O)OCO3,6,i,i,4
Nc1c2c(nc3ccccc13)CCCC2,-4,7.6*!,i,-13
O=[N+]([O-])C(/C=C(\Cl)[N+](=O)[O-])=C1N(Cc2ccc(Cl)nc2)CCN1Cc1ccc(Cl)nc1,-13,i,i,8
CC(C)C(NC(=O)c1c(F)cccc1F)C(=O)NCCc1ccc(S(N)(=O)=O)cc1 (stereo not given),-5,i,i,-2
O=C(NCCOc1ccccc1)c1cc(C(=O)NCCOc2ccccc2)cc([N+](=O)[O-])c1,68*,i,i,5
O=C(Cc1ccc([N+](=O)[O-])cc1)N/N=C/c1ccc([N+](=O)[O-])o1,107*,i,i,3
CCOC(=O)c1nnn(-c2ccc([N+](=O)[O-])cc2[N+](=O)[O-])c1C,96*,i,i,-8
Cc1noc(NC(=O)c2ccccc2)c1C#N,-15,i,i,2
c1ccc(-c2nc(-n3ccnc3)nc(-n3ccnc3)n2)cc1,1,i,i,-34
CC(C)C[C@H](NC(=O)OC(C)(C)C)C(=O)N/N=C/C1=Cc2ccccc2OC1C (stereo not given in full),69*,i,i,8
Cc1cc(N2CCOCC2)nc(N)n1,0,i,i,4
SMILES,T cruzi inh,CHT PAM,CHT inh,PolyA inhibitor
Cc1ccc(CS(=O)Cc2ccc(C(=O)N3CCN(c4ccccc4)CC3)o2)cc1 (stereo not given),56*,i,i,-8
COc1ccc(C(=O)Nc2ncc3c(n2)CC(C)CC3=O)cc1 (stereo not given),64*,i,i,5
CN1CCN(C(=O)CCc2ccc(S(=O)(=O)NC3CCCCC3)cc2)CC1,59*,i,i,18
CCN1CCN(CCOc2cccc(Cl)c2Cl)CC1,78*,i,i,0
Cn1c2c(c(=O)c3ccccc31)CCC(C)(C)O2,-2,i,i,-4
CCOC(=O)c1c(NC(=O)COC)sc(C)c1C,-6,i,i,-12
O=[N+]([O-])c1nn(-c2ccc3c(c2)OCCO3)n(O)c1=Nc1ccc(Cl)cc1,55*,i,i,10
CN1c2ccccc2C(O)=C(C(=S)Nc2ccccc2)S1(=O)=O,8,i,i,3
CN(C)CCNc1nc2c(c(=O)[nH]c(=O)n2C)n1CC(O)COc1ccc(Cl)cc1 (stereo not given),14,i,i,1
CCCOP(=O)(c1ccc(N(C)C)cc1)C(O)c1ccc(N(C)C)cc1 (stereo not given),-11,i,i,16
O=C(COc1ccc(Cl)cc1)Nc1ccc2c(c1)nc1n2CCOC1,-5,i,i,-3
COCCNCc1ccccc1[N+](=O)[O-],x,i,i,x
O=S(=O)(NCC(c1cccnc1)N1CCN(Cc2ccccc2)CC1)c1ccccc1 (stereo not given),62*,i,i,13
Cc1c(C(=O)Nc2ccc(Cl)cc2)c2ccccn2c1C(=O)c1ccc([N+](=O)[O-])cc1,66*,i,i,-11
O=C(Nc1nc(-c2ccccc2)cs1)c1ccc(N2CCOCC2)c([N+](=O)[O-])c1,55*,i,i,3
C(=C\c1ccccc1)/CN1CCN(Cc2ccc3c(c2)OCCO3)CC1,64*,x,x,-11
O=C(Nc1ccn(Cc2c(F)c(F)cc(F)c2F)n1)c1ccc(COc2ccccc2Cl)cc1,63*,i,i,-1
O=C(NC1CCN(Cc2ccccc2)CC1)c1ccccc1,56*,i,i,-19
O=C(Nc1ccc(NC(=O)c2ccc(Cl)cc2Cl)cc1)c1cccs1,-9,i,i,17
CN(Cc1ccccc1)C1=CC(=[N+]2CCCCC2)CC(C)(C)C1,70*,i,i,-15
O=C(NCc1ccccc1Cl)C1CCCN1C(=O)Nc1ccccc1 (stereo not given),0,i,i,10
COc1cc(CN2CCC(C(=O)NCC(C)(C)CN(C)C)CC2)ccc1OCc1ccccc1,-2,i,i,-24
CCN(CC)c1ccc(/C=N/NC(=O)CNC(=O)C2COc3ccccc3O2)c(O)c1 (stereo not given),63*,i,i,-2
CCCCNC(=O)CSc1nc2ccc(Nc3nc(N4CCOCC4)nc(N4CCOCC4)n3)cc2s1,31,i,i,4
CCCCn1c(N)c(N(CC(C)C)C(=O)c2ccc(N3C(=O)CCC3=O)cc2)c(=O)[nH]c1=O,-4,i,i,22
Cc1ccc(NC(=O)CCNS(=O)(=O)c2ccccc2F)cc1S(=O)(=O)N1CCOCC1,-5,i,i,5
CCOC(=O)c1c(NC(=O)C[n+]2ccc(N(C)C)cc2)sc(C)c1C,62*,i,i,2
CCCc1cc(NCCCO)n2c(nc3ccccc32)c1C#N,4,i,i,7
Cc1cc(C)cc(CN2C(=O)NC3(CCCCCC3)C2=O)c1,-6,i,i,-2
